According to ChEMBL document CHEMBL1156845, “Spirocyclic ureas: orally bioavailable 11 beta-HSD1 inhibitors identified by computer-aided drug design” (Bioorg Med Chem Lett, 2010):

Assays:
[1] = target: T1, 11-beta-hydroxysteroid dehydrogenase 1 (Homo sapiens, UniProt P28845); assay: Inhibition of human recombinant 11beta-HSD1 expressed in CHO cells assessed as conversion of [3H]cortisone to [3H]cortisol by SPA; format: cell-based
[2] = target: T1, 11-beta-hydroxysteroid dehydrogenase 1; assay: Inhibition of 11beta-HSD1 in human adipocytes assessed as conversion of [3H]cortisone to [3H]cortisol after 2 hrs by SPA; format: cell-based
[3] = target: T2, 11-beta-hydroxysteroid dehydrogenase type 2 (Homo sapiens, UniProt P80365); assay: Inhibition of 11beta-HSD2
T2 sequence (P80365 whole entry): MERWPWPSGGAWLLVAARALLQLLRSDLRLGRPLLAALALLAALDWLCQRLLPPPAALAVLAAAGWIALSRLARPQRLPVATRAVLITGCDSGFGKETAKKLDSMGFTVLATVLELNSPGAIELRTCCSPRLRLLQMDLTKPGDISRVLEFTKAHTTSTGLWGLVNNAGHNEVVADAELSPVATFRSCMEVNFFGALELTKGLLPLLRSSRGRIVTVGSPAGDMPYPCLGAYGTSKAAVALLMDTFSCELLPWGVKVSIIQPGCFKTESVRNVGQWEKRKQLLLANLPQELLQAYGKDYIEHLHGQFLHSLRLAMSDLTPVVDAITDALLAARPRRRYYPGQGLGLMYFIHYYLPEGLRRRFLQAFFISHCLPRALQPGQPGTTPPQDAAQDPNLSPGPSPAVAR

[4] = AUC (infinity) in rat at 9.68 mg/kg, po and 1.9 mg/kg, iv; format: ADME, organism-based; conditions: plasma
Outline: (§1)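 PK after oral and IV dosing, with compounds given as sodium salts. Rat and mouse received 9.68 mg/kg PO and 1.9 mg/kg IV; cynomolgus monkey received 2 mg/kg PO and 1 mg/kg IV. AUC(inf) and t1/2 are the oral parameters, clearance is from the IV arm, and %F is oral bioavailability.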

[5] = Half life in rat at 9.68 mg/kg, po and 1.9 mg/kg, iv; format: ADME, organism-based; conditions: in vivo; outline: as §1
[6] = Clearance in rat at 1.9 mg/kg, iv; format: ADME, organism-based; design: dose 1.9 mg/kg, route intravenous; conditions: in vivo; outline: as §1
[7] = Oral bioavailability in rat at 9.68 mg/kg; format: ADME, organism-based; conditions: in vivo; outline: as §1
[8] = Drug level in mouse liver at 30 mg/kg, po after 4 hrs by LC-MS/MS analysis; format: ADME, organism-based; design: dose 30 mg/kg, route oral; conditions: read-out: Drug uptake
Outline: (§2)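 Mice (n = 3) were dosed PO at 30 mg/kg as a suspension in 0.5% methocellulose in PBS. Plasma, liver and adipose were harvested at 4 h and snap frozen. Thawed tissue was homogenized in 0.05 M BES, pH 7, and extracted into acetonitrile. Levels were measured by LC–MS/MS against standard curves made separately in each tissue matrix.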

[9] = Drug level in mouse adipose at 30 mg/kg, po after 4 hrs by LC-MS/MS analysis; format: ADME, organism-based; design: dose 30 mg/kg, route oral; conditions: adipose tissue, read-out: Drug uptake; outline: as §2
[10] = Drug level in mouse plasma at 30 mg/kg, po after 4 hrs by LC-MS/MS analysis; format: ADME, organism-based; design: dose 30 mg/kg, route oral; outline: as §2
Cynomolgus monkey = assay: Inhibition of 11beta-HSD1 in cynomolgus monkey assessed as reduction of plasma cortisol concentration at 10 mg/kg, po administered 2 hrs before cortisone 21-acetate challenge measured every 30 mins for 6 hrs; format: functional, Macaca fascicularis; design: scale not given: the % may be the effect or the level left
Outline: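 Cynomolgus monkeys (n = 5, crossover, 7-day washout) were given dexamethasone at t = −8 h to suppress endogenous cortisol. Vehicle or compound (10 mg/kg PO) followed at t = 0, then cortisone 21-acetate challenge (25 mg PO) at t = 2 h. Blood was sampled every 30 min for 6 h to measure plasma cortisol.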

[11] = Clearance in mouse at 1.9 mg/kg, iv; format: ADME, organism-based; design: dose 1.9 mg/kg, route intravenous; conditions: in vivo; outline: as §1
[12] = Oral bioavailability in mouse at 9.68 mg/kg; format: ADME, organism-based; conditions: in vivo; outline: as §1
[13] = AUC (infinity) in mouse at 9.68 mg/kg, po and 1.9 mg/kg, iv; format: ADME, organism-based; conditions: plasma; outline: as §1
[14] = Half life in mouse at 9.68 mg/kg, po and 1.9 mg/kg, iv; format: ADME, organism-based; conditions: in vivo; outline: as §1
[15] = AUC (infinity) in cynomolgus monkey at 2 mg/kg, po and 1 mg/kg, iv; format: ADME, organism-based, Macaca fascicularis; conditions: plasma; outline: as §1
[16] = Half life in cynomolgus monkey at 2 mg/kg, po and 1 mg/kg, iv; format: ADME, organism-based, Macaca fascicularis; conditions: in vivo; outline: as §1
[17] = Clearance in cynomolgus monkey at 1 mg/kg, iv; format: ADME, organism-based, Macaca fascicularis; design: dose 1 mg/kg, route intravenous; conditions: in vivo; outline: as §1
[18] = Oral bioavailability in cynomolgus monkey at 2 mg/kg; format: ADME, organism-based, Macaca fascicularis; conditions: in vivo; outline: as §1
Cytochrome P450 3A4 = Cytochrome P450 3A4 (Homo sapiens, UniProt P08684); assay: Inhibition of CYP3A4; format: ADME
Cytochrome P450 2C9 = Cytochrome P450 2C9 (Homo sapiens, UniProt P11712); assay: Inhibition of CYP2C9; format: ADME
Cytochrome P450 2D6 = Cytochrome P450 2D6 (Homo sapiens, UniProt P10635); assay: Inhibition of CYP2D6; format: ADME
[19] = Half life in human liver microsomes; format: ADME, Microsome

T1 sequence (P28845 whole entry): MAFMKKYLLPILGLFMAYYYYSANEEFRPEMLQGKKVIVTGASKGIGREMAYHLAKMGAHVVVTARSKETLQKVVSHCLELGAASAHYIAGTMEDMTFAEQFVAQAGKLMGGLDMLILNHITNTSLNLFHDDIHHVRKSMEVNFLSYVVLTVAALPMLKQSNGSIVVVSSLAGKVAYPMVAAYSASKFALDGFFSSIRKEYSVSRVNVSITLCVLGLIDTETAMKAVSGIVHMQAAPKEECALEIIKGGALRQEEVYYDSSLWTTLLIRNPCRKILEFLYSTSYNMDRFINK
Sequence of Cytochrome P450 3A4 (P08684 whole entry): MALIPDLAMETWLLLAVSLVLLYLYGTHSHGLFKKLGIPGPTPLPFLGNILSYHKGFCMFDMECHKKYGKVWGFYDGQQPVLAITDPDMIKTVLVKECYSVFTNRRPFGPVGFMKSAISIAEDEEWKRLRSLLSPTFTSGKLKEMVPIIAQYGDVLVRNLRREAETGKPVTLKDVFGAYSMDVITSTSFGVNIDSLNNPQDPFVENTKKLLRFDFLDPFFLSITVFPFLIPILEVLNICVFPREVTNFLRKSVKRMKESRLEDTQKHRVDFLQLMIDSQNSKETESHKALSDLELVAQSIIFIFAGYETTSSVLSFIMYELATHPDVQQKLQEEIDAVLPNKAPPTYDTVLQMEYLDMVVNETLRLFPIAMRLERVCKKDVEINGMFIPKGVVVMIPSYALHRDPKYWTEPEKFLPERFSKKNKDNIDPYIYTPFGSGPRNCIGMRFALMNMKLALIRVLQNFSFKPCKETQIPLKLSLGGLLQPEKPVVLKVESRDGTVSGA
Sequence of Cytochrome P450 2C9 (P11712 whole entry): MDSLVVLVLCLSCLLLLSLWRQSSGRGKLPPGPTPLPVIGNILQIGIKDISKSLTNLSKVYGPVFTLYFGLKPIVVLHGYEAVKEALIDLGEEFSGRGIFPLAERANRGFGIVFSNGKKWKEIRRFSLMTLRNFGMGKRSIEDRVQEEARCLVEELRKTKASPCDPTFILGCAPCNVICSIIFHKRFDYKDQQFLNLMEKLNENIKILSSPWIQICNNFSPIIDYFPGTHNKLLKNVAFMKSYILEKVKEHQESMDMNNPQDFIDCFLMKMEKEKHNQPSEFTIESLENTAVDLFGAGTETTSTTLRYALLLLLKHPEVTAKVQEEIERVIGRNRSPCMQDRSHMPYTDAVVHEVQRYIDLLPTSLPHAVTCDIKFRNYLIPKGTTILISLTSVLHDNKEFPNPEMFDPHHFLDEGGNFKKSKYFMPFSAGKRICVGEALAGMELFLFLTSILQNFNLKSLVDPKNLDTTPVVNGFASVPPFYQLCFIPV
Sequence of Cytochrome P450 2D6 (P10635 whole entry): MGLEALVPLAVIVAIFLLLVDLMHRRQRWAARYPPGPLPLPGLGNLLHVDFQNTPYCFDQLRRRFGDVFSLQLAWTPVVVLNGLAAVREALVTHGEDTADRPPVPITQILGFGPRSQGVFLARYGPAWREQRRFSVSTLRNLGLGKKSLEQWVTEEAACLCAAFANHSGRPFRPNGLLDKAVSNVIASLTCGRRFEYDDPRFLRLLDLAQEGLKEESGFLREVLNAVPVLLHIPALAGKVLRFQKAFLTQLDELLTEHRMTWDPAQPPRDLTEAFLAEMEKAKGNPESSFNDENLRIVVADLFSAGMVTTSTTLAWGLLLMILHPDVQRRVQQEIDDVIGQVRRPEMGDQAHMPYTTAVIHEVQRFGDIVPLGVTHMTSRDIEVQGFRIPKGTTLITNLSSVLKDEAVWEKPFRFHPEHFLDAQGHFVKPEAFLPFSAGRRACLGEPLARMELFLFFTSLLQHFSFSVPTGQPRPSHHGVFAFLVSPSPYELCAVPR

IC50 [1] [nM] | IC50 [2] [nM] | IC50 [3] [nM] | Structure (SMILES) | other results
0.8 | 2.7 | – | O=C(NC1C2CC3CC(C2)CC1C3)N1CCC2(CCc3ccccc32)CC1 (stereo not drawn) | –
8.9 | 22.5 | > 10000 | Cc1ccc2c(c1)C1(CCN(C(=O)NC3C4CC5CC(C4)CC3C5)CC1)CC2CC(=O)O (stereo not drawn) | –
– | – | – | O=C(O)CC1CC2(CCN(C(=O)NC3C4CC5CC(C4)CC3C5)CC2)c2ccccc21 (stereo not drawn) | AUC(0-inf) [4]: 3530 ng·h/mL; half-life [5]: 2.87 h; clearance [6]: 47.1 mL/min/kg; bioavailability [7]: 94%
68.6 | > 200 | – | O=C(O)C1CC2(CCN(C(=O)NC3C4CC5CC(C4)CC3C5)CC2)c2ccccc21 (stereo not drawn) | –
2 | 22.3 | > 10000 | CS(=O)(=O)NC(=O)CC1CC2(CCN(C(=O)NC3C4CC5CC(C4)CC3C5)CC2)c2c(Br)cccc21 (stereo not drawn) | –
0.5 | 0.9 | – | NC(=O)CC1CC2(CCN(C(=O)NC3C4CC5CC(C4)CC3C5)CC2)c2c(Br)cccc21 (stereo not drawn) | –
1.1 | 2.5 | > 10000 | O=C(O)C[C@H]1CC2(CCN(C(=O)NC3C4CC5CC(C4)CC3C5)CC2)c2c(Br)cccc21 (stereo partly drawn) | concentration at 4 h [8]: 7070 ng/mL; concentration at 4 h [9]: 127 ng/mL; concentration at 4 h [10]: 393 ng/mL; Activity (Cynomolgus monkey): 80%
3.4 | 30.2 | > 10000 | O=C(O)CC1CC2(CCN(C(=O)NC3C4CC5CC(C4)CC3C5)CC2)c2cc(Cl)ccc21 (stereo not drawn) | –
2.2 | 10.7 | > 10000 | O=C(O)CC1CC2(CCN(C(=O)NC3C4CC5CC(C4)CC3C5)CC2)c2c(Cl)cccc21 (stereo not drawn) | –
1.6 | 5.3 | > 10000 | O=C(O)CC1CC2(CCN(C(=O)NC3C4CC5CC(C4)CC3C5)CC2)c2c(Br)cccc21 (stereo not drawn) | clearance [11]: 28.1 mL/min/kg; bioavailability [12]: 29%; AUC(0-inf) [4]: 5400 ng·h/mL; half-life [5]: 3.46 h; clearance [6]: 26.6 mL/min/kg; bioavailability [7]: 90%; AUC(0-inf) [13]: 1720 ng·h/mL; half-life [14]: 6.17 h; AUC(0-inf) [15]: 743 ng·h/mL; half-life [16]: 6.03 h; clearance [17]: 13.8 mL/min/kg; bioavailability [18]: 31%; concentration at 4 h [8]: 5130 ng/mL; concentration at 4 h [9]: 77 ng/mL; concentration at 4 h [10]: 442 ng/mL; IC50 (Cytochrome P450 3A4): > 15000 nM; IC50 (Cytochrome P450 2C9): > 15000 nM; IC50 (Cytochrome P450 2D6): > 15000 nM; half-life [19]: > 1 h
7.6 | 18.3 | > 10000 | Cc1cccc2c1C1(CCN(C(=O)NC3C4CC5CC(C4)CC3C5)CC1)CC2CC(=O)O (stereo not drawn) | –
3.4 | 23.2 | > 10000 | O=C(O)CC1CC2(CCN(C(=O)NC3C4CC5CC(C4)CC3C5)CC2)c2ccc(Cl)cc21 (stereo not drawn) | –
1.7 | 18 | 9000 | O=C(NC1C2CC3CC(C2)CC1C3)N1CCC2(CC1)CC(CCO)c1cccc(Br)c12 (stereo not drawn) | –
2 | 7.5 | > 10000 | O=C(O)C[C@@H]1CC2(CCN(C(=O)NC3C4CC5CC(C4)CC3C5)CC2)c2c(Br)cccc21 (single isomer, unassigned) | –
